Where “and” joins values, the source holds several entries; their conditions need not be identical. Equal values may be shown once. Each block holds one molecule with its values, some of them ahead of it.
Columns and labels:
12-hLO = target: T1, 12-hLO (Homo sapiens, UniProt P18054); assay: HPLC analysis of product distribution, 12-hLO; assay type: biochemical; details: AA 15 µM, inhibitor at 5 × Ki, HEPES pH 7.5; error in parentheses
T1 sequence (P18054 1-663): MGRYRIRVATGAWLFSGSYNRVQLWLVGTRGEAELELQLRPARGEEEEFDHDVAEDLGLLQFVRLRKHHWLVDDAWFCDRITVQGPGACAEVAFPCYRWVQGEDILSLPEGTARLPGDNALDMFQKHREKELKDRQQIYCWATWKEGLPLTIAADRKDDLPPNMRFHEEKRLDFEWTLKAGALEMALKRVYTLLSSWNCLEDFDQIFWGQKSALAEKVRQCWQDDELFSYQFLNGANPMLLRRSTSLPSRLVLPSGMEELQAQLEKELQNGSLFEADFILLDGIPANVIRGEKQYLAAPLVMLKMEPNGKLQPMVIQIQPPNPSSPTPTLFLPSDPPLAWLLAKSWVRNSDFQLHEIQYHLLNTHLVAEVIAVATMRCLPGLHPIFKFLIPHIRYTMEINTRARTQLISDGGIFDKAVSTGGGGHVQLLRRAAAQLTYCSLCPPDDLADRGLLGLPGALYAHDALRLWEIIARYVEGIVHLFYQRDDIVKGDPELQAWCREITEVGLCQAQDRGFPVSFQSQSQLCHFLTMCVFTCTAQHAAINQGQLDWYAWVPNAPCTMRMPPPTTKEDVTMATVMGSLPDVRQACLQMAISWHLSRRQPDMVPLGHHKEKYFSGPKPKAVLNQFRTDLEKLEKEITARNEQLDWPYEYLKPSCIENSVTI
Summary of the method: (§1)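 Reaction was followed at 235 nm and products isolated after 15 min. Products were resolved by isocratic reverse-phase HPLC (55% A/45% B) against authentic HETE standards, with 8- and 12-HETE coeluting.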

sLO-1 [1] = target: T2, sLO-1 (Glycine max, UniProt P08170); assay: Incubation of thiaLAs with sLO-1 as possible substrates; assay type: biochemical, soybean; details: over the course of one hour
T2 sequence (P08170 1-839): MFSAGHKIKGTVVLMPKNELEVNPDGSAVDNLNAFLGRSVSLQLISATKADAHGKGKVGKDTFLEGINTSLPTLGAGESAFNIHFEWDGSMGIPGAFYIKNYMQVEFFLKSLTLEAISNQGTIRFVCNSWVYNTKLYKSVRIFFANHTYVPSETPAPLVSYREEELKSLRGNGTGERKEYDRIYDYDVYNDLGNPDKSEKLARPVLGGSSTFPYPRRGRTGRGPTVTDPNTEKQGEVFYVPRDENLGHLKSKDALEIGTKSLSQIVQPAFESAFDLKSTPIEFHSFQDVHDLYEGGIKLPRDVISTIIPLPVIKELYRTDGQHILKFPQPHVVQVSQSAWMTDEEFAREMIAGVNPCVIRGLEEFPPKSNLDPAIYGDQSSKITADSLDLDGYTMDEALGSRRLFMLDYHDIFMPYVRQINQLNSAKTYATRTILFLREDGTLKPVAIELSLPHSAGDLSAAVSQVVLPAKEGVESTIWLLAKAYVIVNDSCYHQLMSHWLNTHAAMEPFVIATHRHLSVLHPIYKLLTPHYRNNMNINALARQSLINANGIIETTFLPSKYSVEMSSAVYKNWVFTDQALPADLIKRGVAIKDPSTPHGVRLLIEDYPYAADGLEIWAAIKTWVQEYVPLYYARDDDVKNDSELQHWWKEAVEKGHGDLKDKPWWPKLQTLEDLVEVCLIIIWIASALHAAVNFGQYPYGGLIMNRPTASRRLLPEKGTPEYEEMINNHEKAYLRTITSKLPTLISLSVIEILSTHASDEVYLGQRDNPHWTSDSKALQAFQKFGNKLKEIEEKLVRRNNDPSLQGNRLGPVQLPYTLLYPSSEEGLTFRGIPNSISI

15-hLO-1 = target: T3, 15-hLO-1 (Homo sapiens, UniProt P16050); assay: HPLC analysis of product distribution, 15-hLO-1; assay type: biochemical; details: AA 15 µM, inhibitor at 5 × Ki, HEPES pH 7.5; error in parentheses
T3 sequence (P16050 1-662): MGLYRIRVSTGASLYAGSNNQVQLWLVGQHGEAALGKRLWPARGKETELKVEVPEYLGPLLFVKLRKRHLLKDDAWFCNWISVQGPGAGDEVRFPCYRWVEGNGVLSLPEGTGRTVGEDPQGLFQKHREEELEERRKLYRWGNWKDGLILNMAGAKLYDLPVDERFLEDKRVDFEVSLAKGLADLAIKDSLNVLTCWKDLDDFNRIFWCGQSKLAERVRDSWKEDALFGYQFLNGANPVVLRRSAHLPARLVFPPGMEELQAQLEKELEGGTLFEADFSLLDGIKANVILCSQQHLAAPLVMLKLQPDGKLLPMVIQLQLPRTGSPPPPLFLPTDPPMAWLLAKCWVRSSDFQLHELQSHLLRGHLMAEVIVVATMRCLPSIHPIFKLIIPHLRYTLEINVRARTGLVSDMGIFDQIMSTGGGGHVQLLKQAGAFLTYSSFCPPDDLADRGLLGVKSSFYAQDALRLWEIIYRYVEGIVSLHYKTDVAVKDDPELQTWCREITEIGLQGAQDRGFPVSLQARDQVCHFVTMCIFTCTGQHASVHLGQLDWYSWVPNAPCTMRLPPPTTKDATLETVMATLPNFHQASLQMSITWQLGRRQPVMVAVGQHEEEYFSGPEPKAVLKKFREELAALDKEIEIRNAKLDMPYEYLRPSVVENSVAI
Summary of the method: as §1

[2] = target: T4, human reticulocyte 15-lipoxygenase-1 (15-hLO-1) (Homo sapiens, UniProt P16050); assay: Kinetic inhibition assay of 15-hLO-1; assay type: biochemical; details: for Ki: Kis; for Ki / Kii: noncompetitive
T4 sequence (P16050 1-662): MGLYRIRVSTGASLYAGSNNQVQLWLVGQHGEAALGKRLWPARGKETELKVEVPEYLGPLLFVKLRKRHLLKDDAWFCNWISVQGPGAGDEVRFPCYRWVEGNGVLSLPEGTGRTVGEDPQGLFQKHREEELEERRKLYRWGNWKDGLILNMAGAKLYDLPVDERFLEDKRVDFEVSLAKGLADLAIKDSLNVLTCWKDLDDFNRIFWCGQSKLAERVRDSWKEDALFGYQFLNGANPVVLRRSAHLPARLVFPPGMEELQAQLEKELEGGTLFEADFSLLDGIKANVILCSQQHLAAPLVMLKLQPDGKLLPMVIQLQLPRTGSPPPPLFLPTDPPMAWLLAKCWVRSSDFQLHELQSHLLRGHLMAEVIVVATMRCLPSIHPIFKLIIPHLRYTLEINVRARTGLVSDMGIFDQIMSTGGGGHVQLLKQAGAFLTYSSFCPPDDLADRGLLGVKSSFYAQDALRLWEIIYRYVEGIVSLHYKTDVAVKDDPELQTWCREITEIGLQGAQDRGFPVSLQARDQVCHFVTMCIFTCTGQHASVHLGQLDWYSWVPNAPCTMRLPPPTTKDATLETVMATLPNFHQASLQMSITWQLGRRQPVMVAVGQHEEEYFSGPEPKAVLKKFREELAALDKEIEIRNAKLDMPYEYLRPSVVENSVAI

sLO-1 [3] = target: T2, sLO-1; assay: HPLC analysis of product regioselectivity, sLO-1; assay type: biochemical, soybean; details: exclusive product 13-HPODE, no 9-HPODE, with and without inhibitor
[4] = target: T5, soybean lipoxygenase-1 (sLO-1) (Glycine max, UniProt P08170); assay: Kinetic inhibition assay of sLO-1; assay type: biochemical
T5 sequence (P08170 1-839): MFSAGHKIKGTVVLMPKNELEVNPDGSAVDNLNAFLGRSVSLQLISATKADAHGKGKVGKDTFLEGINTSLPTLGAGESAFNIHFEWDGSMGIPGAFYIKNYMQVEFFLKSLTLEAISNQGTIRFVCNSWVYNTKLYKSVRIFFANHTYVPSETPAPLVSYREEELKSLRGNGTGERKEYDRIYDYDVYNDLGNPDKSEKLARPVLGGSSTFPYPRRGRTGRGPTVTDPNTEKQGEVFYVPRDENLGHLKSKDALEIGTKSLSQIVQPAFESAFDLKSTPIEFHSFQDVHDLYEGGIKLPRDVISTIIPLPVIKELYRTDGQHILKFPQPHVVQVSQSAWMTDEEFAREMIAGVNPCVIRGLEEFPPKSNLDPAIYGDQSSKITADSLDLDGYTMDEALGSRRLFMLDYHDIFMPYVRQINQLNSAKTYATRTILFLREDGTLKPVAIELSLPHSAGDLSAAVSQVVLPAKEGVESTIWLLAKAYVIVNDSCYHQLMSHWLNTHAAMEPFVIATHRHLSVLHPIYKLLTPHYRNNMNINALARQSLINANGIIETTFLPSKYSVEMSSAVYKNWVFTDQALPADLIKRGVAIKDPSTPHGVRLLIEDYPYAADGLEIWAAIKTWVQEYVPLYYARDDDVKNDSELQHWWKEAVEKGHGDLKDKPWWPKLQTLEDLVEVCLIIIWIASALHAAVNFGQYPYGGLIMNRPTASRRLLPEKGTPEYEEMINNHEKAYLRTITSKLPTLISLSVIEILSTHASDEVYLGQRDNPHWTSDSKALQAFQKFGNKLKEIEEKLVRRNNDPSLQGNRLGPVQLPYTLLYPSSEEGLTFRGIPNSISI

[5] = target: T6, human platelet 12-lipoxygenase (12-hLO) (Homo sapiens, UniProt P18054); assay: Kinetic inhibition assay of 12-hLO; assay type: biochemical
T6 sequence (P18054 1-663): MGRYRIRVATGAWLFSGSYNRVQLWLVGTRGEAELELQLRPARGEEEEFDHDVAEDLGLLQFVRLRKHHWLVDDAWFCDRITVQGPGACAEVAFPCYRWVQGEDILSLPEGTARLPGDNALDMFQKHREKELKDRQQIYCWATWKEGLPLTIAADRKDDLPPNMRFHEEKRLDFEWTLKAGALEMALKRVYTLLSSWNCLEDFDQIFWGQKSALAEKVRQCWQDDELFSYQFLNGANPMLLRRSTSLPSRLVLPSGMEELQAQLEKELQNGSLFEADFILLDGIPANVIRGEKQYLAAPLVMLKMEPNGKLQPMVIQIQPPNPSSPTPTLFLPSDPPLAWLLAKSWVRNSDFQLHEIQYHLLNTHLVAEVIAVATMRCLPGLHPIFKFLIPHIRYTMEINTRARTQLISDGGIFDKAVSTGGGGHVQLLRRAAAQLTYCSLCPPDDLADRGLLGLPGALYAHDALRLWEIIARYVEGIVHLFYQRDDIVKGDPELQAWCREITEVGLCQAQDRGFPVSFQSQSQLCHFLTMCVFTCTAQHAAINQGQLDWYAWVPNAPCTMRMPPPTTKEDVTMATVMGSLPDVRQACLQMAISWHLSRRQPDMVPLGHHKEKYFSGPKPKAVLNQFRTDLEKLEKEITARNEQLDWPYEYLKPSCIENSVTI

sLO-1 [6] = target: T2, sLO-1; assay: Consumption of the inhibitor under turnover conditions with 13-HPODE; assay type: biochemical, soybean; details: enzyme, AA and 13-HPODE, 1 hour, HPLC
[7] = substrate LA, pH 7.5, 13-HPODE activator
[8] = Ki (competitive inhibition), substrate linoleic acid, pH 10.0
[9] = substrate linoleic acid, pH 10.0

8-/12-HETE (%) (12-hLO): 93 (1) %
11-HETE (%) (12-hLO): 2 (1) %
15-HETE (%) (12-hLO): 5 (1) %
8-/12-HETE (%) (15-hLO-1): 16 (3) %
11-HETE (%) (15-hLO-1): 5 (1) %
15-HETE (%) (15-hLO-1): 79 (3) %
Mode of inhibition ([2]; AA as substrate): noncompetitive inhibitor
Ki ([2]; substrate AA, 13-HPODE activator): 11.4 µM
Ki [2, 7]: 20.1 µM
Kii ([2]; substrate AA, 13-HPODE activator, listed as 11-ThiaLA): 18.1 ± 2.0 µM
Kii ([2]; substrate AA, 13-HPODE activator, listed as 11-Thialinoleic acid): 18.1 µM
Kii [2, 7]: 20.0 ± 1.4 µM
Mode of inhibition ([2]; with respect to LA): noncompetitive inhibitor
Ki [4, 8]: 22 µM
Ki ([4]; Kis, substrate arachidonic acid, pH 7.5, 13-HPODE activator, noncompetitive): 45.6 ± 11.1 µM
Ki ([4]; Kis, substrate arachidonic acid, pH 10.0, 13-HPODE activator, noncompetitive): 48.5 µM and 48 µM
Mode of inhibition in the presence of activator ([4]; oxidation of LA, 13-HPODE present): competitive inhibition
Mode of inhibition ([4]; substrate AA, pH 10.0 and pH 7.5, 13-HPODE activator): noncompetitive inhibition
Kii ([4]; substrate arachidonic acid, pH 7.5, 13-HPODE activator, noncompetitive): 38.2 ± 5.4 µM
Kii ([4]; substrate arachidonic acid, pH 10.0, 13-HPODE activator, noncompetitive): 36.0 ± 4.0 µM
Mode of inhibition [4, 9]: competitive inhibition
Ki [5]: 2.5 µM
Mode of inhibition ([5]; AA as substrate): competitive inhibitor
Ki for 12-hLO smaller than for sLO-1 (LA) ([5]; compared with Ki for oxidation of LA by sLO-1): approximately 10 fold
Mode of inhibition in the presence of activator ([5]; oxidation of AA, 13-HPODE (16 µM) present): competitive inhibition
Conversion of the inhibitor under turnover conditions (sLO-1 [6]): no discernable conversion
Structure (SMILES): CCCCC/C=C\S/C=C\CCCCCCCC(=O)O [Compound 11-thiaLA, 11-Thialinoleic acid]
Activity as substrate on incubation with sLO-1 (sLO-1 [1]): did not result in any appreciable activity
Effect on product regioselectivity of sLO-1 (sLO-1 [3]): did not affect the product regioselectivity

Ki [4, 8]: 35 µM
Mode of inhibition [4, 9]: competitive inhibition
Substrate or inhibitor behaviour with 12-hLO ([5]; AA as substrate): neither a substrate nor an inhibitor
Conversion of the inhibitor under turnover conditions (sLO-1 [6]): oxidized to a small extent
Structure (SMILES): CCCCS/C=C\C/C=C\CCCCCCCC(=O)O [Compound 14-thiaLA, 14-Thialinoleic acid]
Activity as substrate on incubation with sLO-1 (sLO-1 [1]): did not result in any appreciable activity

— PMC2883171 (Organic & biomolecular chemistry, 2008)
